Consider 18 compounds from ChEMBL document CHEMBL4699450, “Nonclassical Phenyl Bioisosteres as Effective Replacements in a Series of Novel Open-Source Antimalarials” (J Med Chem, 2020).

One series deals with Plasmodium falciparum. Description: Antiplasmodial activity against Plasmodium falciparum 3D7 by SYBR green-I fluorescence dye based fluorescence assay. It is filed as functional, organism-based. An outline of the steps: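 P. falciparum 3D7 grown in human red cells (1.25% or 5% suspension) in RPMI 1640 with 0.5% Albumax II, 12 mM bicarbonate, 0.2 mM hypoxanthine, pH 7.3, gentamicin, 37 °C, 1% O2/3% CO2. Ten-point dose-response, 1-in-3 dilutions; SYBR Green I DNA fluorescence (ex 485/em 528 nm); mefloquine control; percent inhibition vs high/no-inhibition controls; four-parameter fit; IC50 from ≥3 independent experiments.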

For series [1], the target named is Voltage-gated inwardly rectifying potassium channel KCNH2 (Homo sapiens, UniProt Q12809). The experiment in a line: Inhibition of human ERG.
Series [2] can be described thus: Distribution coefficient, logD of compound at pH 7.4 by HPLC analysis. It is filed as physicochemical. As to conditions: octanol/water. Put shortly: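 LogD at pH 7.4 estimated by gradient HPLC, correlating retention (mean of 2 injections) against standards of known partition coefficient.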
The nature of series [3]: Kinetic solubility in pH 6.5 phosphate buffer after 30 mins by nephelometry. It counts as physicochemical. Conditions: read-out: Kinetic_solubility. Put shortly:
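DMSO stock spiked into pH 6.5 phosphate buffer at 7 concentrations, final DMSO 1%; after 30 min precipitation read by nephelometry to give a solubility range.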

Series [4] in a line: Half life in human liver microsomes at 1 uM in presence of NADPH-regenerating system. It counts as ADME, Microsome. (In general: Liver microsomes are vesicles of endoplasmic reticulum, rich in cytochrome P450 enzymes.)
Series [5] in a line: Half life in mouse liver microsomes at 1 uM in presence of NADPH-regenerating system. It counts as ADME, Microsome.

A word on the pIC50: it is the IC50 on a negative log10 scale, so that one unit is a factor of ten. A word on the logD: it is the decadic logarithm of the distribution of all forms, ionised or not, between an organic phase and buffer at a given pH. Read a high logD as a more lipophilic compound. Broadly, the half-life is how long it takes for the measured level to halve.

pIC50: −log10 of the molar value. Converted amounts (≈) assume the structure as drawn. The source made the active and inactive calls. The calls are words filed in the database; no cut-off is given here.

Sequence of Voltage-gated inwardly rectifying potassium channel KCNH2 (Q12809 whole entry): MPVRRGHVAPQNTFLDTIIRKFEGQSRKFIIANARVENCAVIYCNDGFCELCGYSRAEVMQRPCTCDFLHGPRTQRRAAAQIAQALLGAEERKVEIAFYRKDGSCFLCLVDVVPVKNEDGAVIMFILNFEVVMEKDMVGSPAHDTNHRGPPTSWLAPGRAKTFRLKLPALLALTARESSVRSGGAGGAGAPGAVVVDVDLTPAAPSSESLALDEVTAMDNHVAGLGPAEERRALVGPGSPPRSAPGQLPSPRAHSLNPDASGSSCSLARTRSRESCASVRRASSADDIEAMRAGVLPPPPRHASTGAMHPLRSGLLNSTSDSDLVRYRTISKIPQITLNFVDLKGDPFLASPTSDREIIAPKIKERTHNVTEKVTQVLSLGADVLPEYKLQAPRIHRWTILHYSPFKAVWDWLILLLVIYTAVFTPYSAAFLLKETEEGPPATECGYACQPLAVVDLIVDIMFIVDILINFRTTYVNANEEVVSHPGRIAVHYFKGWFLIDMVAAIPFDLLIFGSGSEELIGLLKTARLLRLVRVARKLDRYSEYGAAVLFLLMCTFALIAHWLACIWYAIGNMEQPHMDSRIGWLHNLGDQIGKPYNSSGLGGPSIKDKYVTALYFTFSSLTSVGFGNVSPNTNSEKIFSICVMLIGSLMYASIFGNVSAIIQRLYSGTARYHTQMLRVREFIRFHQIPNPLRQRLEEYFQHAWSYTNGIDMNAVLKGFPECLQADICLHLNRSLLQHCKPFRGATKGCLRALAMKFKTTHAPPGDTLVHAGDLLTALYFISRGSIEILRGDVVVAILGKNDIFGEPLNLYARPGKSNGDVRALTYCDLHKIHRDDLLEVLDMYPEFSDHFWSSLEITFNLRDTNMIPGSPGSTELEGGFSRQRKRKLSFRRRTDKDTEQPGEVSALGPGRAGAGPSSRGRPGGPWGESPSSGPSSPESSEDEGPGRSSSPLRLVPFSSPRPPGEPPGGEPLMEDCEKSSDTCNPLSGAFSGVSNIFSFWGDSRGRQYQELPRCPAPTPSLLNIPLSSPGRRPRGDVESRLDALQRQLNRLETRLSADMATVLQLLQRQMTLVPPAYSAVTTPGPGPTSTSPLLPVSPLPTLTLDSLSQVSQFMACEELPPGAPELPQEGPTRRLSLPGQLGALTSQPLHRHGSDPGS

As for `FC(F)Oc1ccc(-c2nnc3cncc(OCCN4CCCC4)n23)cc1`, in the series with Plasmodium falciparum, the outcome was inactive.

For the compound `FC(F)Oc1ccc(-c2nnc3cncc(OC[C@H]4C[C@@H]5C[C@@H]4[C@H]4O[C@@H]54)n23)cc1`, in the series on Plasmodium falciparum, the outcome was inactive.

For the compound `FC(F)Oc1ccc(-c2nnc3cncc(OCCN4CCCCC4)n23)cc1`, in the series on Plasmodium falciparum, the result was inactive.

In the case of `FC(F)Oc1ccc(-c2nnc3cncc(OCCc4ccccc4)n23)cc1`, the negative-log IC50 (pIC50) in series [1] was 5.13. The compound further gave a logD in series [2] of 3.7. For the same compound, in series [3], the solubility kinetic at 0.5 h stood at 6.3 µg/mL (≈ 16.5 µM). The half-life at 1 µM in series [4] was 26 min; in series [5], 7 min.

Turning to `FC(F)Oc1ccc(-c2nnc3cncc(OCCC45C6C7C8C6C4C8C75)n23)cc1` (stereo unspecified), the result with Plasmodium falciparum was Active. In series [1], this compound showed a pIC50 of 5.37. The compound also yielded a logD in series [2] of 4.3. Moreover, the solubility kinetic at 0.5 h in series [3] is less than 1.6 µg/mL. Besides, the half-life at 1 µM in series [4] was determined as 9 min; in series [5], 3 min.

In the case of `CC(C)(C)OC(=O)N1CCN(CCOc2cncc3nnc(-c4ccc(OC(F)F)cc4)n23)CC1`, the result with Plasmodium falciparum was inactive.

Turning to `CC(C)(C)OC(=O)N1CCC(c2nnc3cncc(OCCc4ccccc4)n23)C1` (stereo unspecified), the outcome with Plasmodium falciparum was inactive.

As to `c1ccc(CCOc2cncc3nnc(C4CCNCC4)n23)cc1`, in the series with Plasmodium falciparum, the result was inactive.

As to `FC(F)Oc1ccc(-c2nnc3cncc(OCCN4CCNCC4)n23)cc1`, in the series on Plasmodium falciparum, the outcome was inactive.

As for `c1ccc(CCOc2cncc3nnc(C4CCOC4)n23)cc1` (stereo unspecified), the outcome in the series with Plasmodium falciparum was inactive.

For `FC(F)Oc1ccc(-c2nnc3cncc(Oc4ccccc4)n23)cc1`, in the series with Plasmodium falciparum, the outcome was inactive.

As for `c1ccc(CCOc2cncc3nnc(C4CCNC4)n23)cc1` (stereo unspecified), the outcome in the series with Plasmodium falciparum was inactive.

Consider `FC(F)Oc1ccc(-c2nnc3cncc(OCC45CC(C(F)F)(C4)C5)n23)cc1`, for which the outcome with Plasmodium falciparum was Active. The same compound returned a logD in series [2] of 3.6. Besides, the solubility kinetic at 0.5 h in series [3] was 6.3 µg/mL (≈ 15.4 µM). Besides, the half-life at 1 µM in series [4] came to 190 min; in series [5], 66 min.

On to `c1ccc(CCOc2cncc3nnc(C4CCOCC4)n23)cc1`, for which the outcome with Plasmodium falciparum was inactive.

For the compound `FC(F)Oc1ccc(-c2nnc3cncc(OCCC4COC4)n23)cc1`, the outcome in the series with Plasmodium falciparum was inactive.

In the case of `FC(F)Oc1ccc(-c2nnc3cncc(OC[C@H]4C[C@@H]5C[C@@H]4[C@@H]4O[C@H]54)n23)cc1`, the result in the series on Plasmodium falciparum was inactive.

With `FC(F)Oc1ccc(-c2nnc3cncc(OCCN4CC5(COC5)C4)n23)cc1`, in the series with Plasmodium falciparum, the outcome was inactive.

As to `CC(C)(C)OC(=O)N1CCC(c2nnc3cncc(OCCc4ccccc4)n23)CC1`, the outcome with Plasmodium falciparum was inactive.
